In ChEMBL document CHEMBL1287651, “Synthesis and in vitro antibacterial activity of fluoroquinolone derivatives containing 3-(N'-alkoxycarbamimidoyl)-4-(alkoxyimino) pyrrolidines” (2010):
In brackets after ≈: the same amount, converted by molar mass.

How the values were obtained:
Assay type in all cases: functional
Staphylococcus aureus [1] = experiment: Antibacterial activity against Staphylococcus aureus ATCC […] after 18 to 24 hrs by twofold serial dilution method
How it was run: (§1)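 MIC determined by the standard twofold serial dilution method on agar media, screening against Gram-positive and Gram-negative strains. Levofloxacin and gemifloxacin were run alongside as reference drugs.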

Staphylococcus aureus [2] = experiment: Antibacterial activity against methicillin-resistant Staphylococcus aureus 08-1 after 18 to 24 hrs by twofold serial dilution method
How it was run: (§2)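 Standard twofold serial agar dilution method on agar media for MIC determination. Screened against representative Gram-positive and Gram-negative strains. Levofloxacin and GMFX served as control drugs.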

Staphylococcus aureus [3] = experiment: Antibacterial activity against methicillin-sensitive Staphylococcus aureus 08-2 after 18 to 24 hrs by twofold serial dilution method; how it was run: as §2
[4] = tested on: Staphylococcus epidermidis; experiment: Antibacterial activity against methicillin-resistant Staphylococcus epidermidis 09-2 after 18 to 24 hrs by twofold serial dilution method; how it was run: as §2
[5] = tested on: Staphylococcus epidermidis; experiment: Antibacterial activity against methicillin-resistant Staphylococcus epidermidis 09-3 after 18 to 24 hrs by twofold serial dilution method; how it was run: as §2
[6] = tested on: Staphylococcus epidermidis; experiment: Antibacterial activity against methicillin-resistant Staphylococcus epidermidis 09-4 after 18 to 24 hrs by twofold serial dilution method; how it was run: as §2
[7] = tested on: Staphylococcus epidermidis; experiment: Antibacterial activity against methicillin-sensitive Staphylococcus epidermidis 09-3 after 18 to 24 hrs by twofold serial dilution method; how it was run: as §2
[8] = tested on: Staphylococcus epidermidis; experiment: Antibacterial activity against methicillin-sensitive Staphylococcus epidermidis 09-6 after 18 to 24 hrs by twofold serial dilution method; how it was run: as §2
Streptococcus pneumoniae [9] = experiment: Antibacterial activity against Streptococcus pneumoniae 08-2 after 18 to 24 hrs by twofold serial dilution method; how it was run: as §1
Streptococcus pneumoniae [10] = experiment: Antibacterial activity against Streptococcus pneumoniae 08-4 after 18 to 24 hrs by twofold serial dilution method; how it was run: as §1
Enterococcus faecium [11] = experiment: Antibacterial activity against Enterococcus faecium 08-2 after 18 to 24 hrs by twofold serial dilution method; how it was run: as §1
Enterococcus faecium [12] = experiment: Antibacterial activity against Enterococcus faecium 08-7 after 18 to 24 hrs by twofold serial dilution method; how it was run: as §1
Enterococcus faecalis [13] = experiment: Antibacterial activity against Enterococcus faecalis 08-10 after 18 to 24 hrs by twofold serial dilution method; how it was run: as §1
Enterococcus faecalis [14] = experiment: Antibacterial activity against Enterococcus faecalis 08-12 after 18 to 24 hrs by twofold serial dilution method; how it was run: as §1
Escherichia coli [15] = experiment: Antibacterial activity against Escherichia coli ATCC 25922 after 18 to 24 hrs by twofold serial dilution method; how it was run: as §1
Escherichia coli [16] = experiment: Antibacterial activity against Escherichia coli 08-21 after 18 to 24 hrs by twofold serial dilution method; how it was run: as §1
Escherichia coli [17] = experiment: Antibacterial activity against Escherichia coli 08-22 after 18 to 24 hrs by twofold serial dilution method; how it was run: as §1
Klebsiella pneumoniae [18] = experiment: Antibacterial activity against Klebsiella pneumoniae 09-21 after 18 to 24 hrs by twofold serial dilution method; how it was run: as §1
Klebsiella pneumoniae [19] = experiment: Antibacterial activity against Klebsiella pneumoniae 09-22 after 18 to 24 hrs by twofold serial dilution method; how it was run: as §1
Klebsiella pneumoniae [20] = experiment: Antibacterial activity against Klebsiella pneumoniae 09-23 after 18 to 24 hrs by twofold serial dilution method; how it was run: as §1
Pseudomonas aeruginosa [21] = experiment: Antibacterial activity against Pseudomonas aeruginosa ATCC 27853 after 18 to 24 hrs by twofold serial dilution method; how it was run: as §1
Pseudomonas aeruginosa [22] = experiment: Antibacterial activity against Pseudomonas aeruginosa 09-32 after 18 to 24 hrs by twofold serial dilution method; how it was run: as §1
Pseudomonas aeruginosa [23] = experiment: Antibacterial activity against Pseudomonas aeruginosa 09-33 after 18 to 24 hrs by twofold serial dilution method; how it was run: as §1
Pseudomonas aeruginosa [24] = experiment: Antibacterial activity against Pseudomonas aeruginosa 09-34 after 18 to 24 hrs by twofold serial dilution method; how it was run: as §1
Pseudomonas aeruginosa [25] = experiment: Antibacterial activity against Pseudomonas aeruginosa 09-35 after 18 to 24 hrs by twofold serial dilution method; how it was run: as §1

Row | SMILES | MIC (Staphylococcus aureus [1]) [µg/mL] | MIC (Staphylococcus aureus [2]) [µg/mL] | MIC (Staphylococcus aureus [3]) [µg/mL] | MIC [4] [µg/mL] | MIC [5] [µg/mL] | MIC [6] [µg/mL] | MIC [7] [µg/mL] | MIC [8] [µg/mL] | MIC (Streptococcus pneumoniae [9]) [µg/mL] | MIC (Streptococcus pneumoniae [10]) [µg/mL] | MIC (Enterococcus faecium [11]) [µg/mL] | MIC (Enterococcus faecium [12]) [µg/mL] | MIC (Enterococcus faecalis [13]) [µg/mL] | MIC (Enterococcus faecalis [14]) [µg/mL] | MIC (Escherichia coli [15]) [µg/mL] | MIC (Escherichia coli [16]) [µg/mL] | MIC (Escherichia coli [17]) [µg/mL] | MIC (Klebsiella pneumoniae [18]) [µg/mL] | MIC (Klebsiella pneumoniae [19]) [µg/mL] | MIC (Klebsiella pneumoniae [20]) [µg/mL] | further results
1 | CO/N=C1\CN(c2nc3c(cc2F)c(=O)c(C(=O)O)cn3C2CC2)CC1CN (stereo not given) [GEMIFLOXACIN] | 0.125 (≈ 0.321 µM) | 0.25 (≈ 0.642 µM) | 0.125 (≈ 0.321 µM) | 0.125 (≈ 0.321 µM) | 0.06 (≈ 0.154 µM) | 0.06 (≈ 0.154 µM) | 0.125 (≈ 0.321 µM) | 0.25 (≈ 0.642 µM) | 8 (≈ 20.5 µM) | 0.25 (≈ 0.642 µM) | 16 (≈ 41.1 µM) | 2 (≈ 5.14 µM) | 16 (≈ 41.1 µM) | 16 (≈ 41.1 µM) | 4 (≈ 10.3 µM) | 16 (≈ 41.1 µM) | 2 (≈ 5.14 µM) | 16 (≈ 41.1 µM) | 8 (≈ 20.5 µM) | 8 (≈ 20.5 µM) | MIC (Pseudomonas aeruginosa [21]): 2 µg/mL (≈ 5.14 µM); MIC (Pseudomonas aeruginosa [22]): 0.5 µg/mL (≈ 1.28 µM); MIC (Pseudomonas aeruginosa [23]): 2 µg/mL (≈ 5.14 µM); MIC (Pseudomonas aeruginosa [24]): 0.5 µg/mL (≈ 1.28 µM); MIC (Pseudomonas aeruginosa [25]): 0.5 µg/mL (≈ 1.28 µM)
2 | CO/N=C1\CN(c2c(F)cc3c(=O)c(C(=O)O)cn4c3c2OC[C@@H]4C)CC1/C(N)=N\OC (stereo not given in full) | 0.125 (≈ 0.279 µM) | 0.25 (≈ 0.559 µM) | 0.25 (≈ 0.559 µM) | 0.25 (≈ 0.559 µM) | 0.25 (≈ 0.559 µM) | 0.25 (≈ 0.559 µM) | 0.25 (≈ 0.559 µM) | 0.25 (≈ 0.559 µM) | 16 (≈ 35.8 µM) | 0.25 (≈ 0.559 µM) | 128 (≈ 286 µM) | 128 (≈ 286 µM) | > 128 | > 128 | 128 (≈ 286 µM) | > 128 | > 128 | > 128 | 0.5 (≈ 1.12 µM) | > 128 | MIC (Pseudomonas aeruginosa [21]): 4 µg/mL (≈ 8.94 µM); MIC (Pseudomonas aeruginosa [22]): 8 µg/mL (≈ 17.9 µM); MIC (Pseudomonas aeruginosa [23]): > 128 µg/mL; MIC (Pseudomonas aeruginosa [24]): > 128 µg/mL; MIC (Pseudomonas aeruginosa [25]): 8 µg/mL (≈ 17.9 µM)
3 | CCO/N=C1\CN(c2c(F)cc3c(=O)c(C(=O)O)cn(CCF)c3c2F)CC1/C(N)=N\OC (stereo not given) | 2 (≈ 4.26 µM) | 4 (≈ 8.52 µM) | > 128 | > 128 | 0.25 (≈ 0.533 µM) | 0.125 (≈ 0.266 µM) | 0.25 (≈ 0.533 µM) | 0.25 (≈ 0.533 µM) | > 128 | > 128 | > 128 | > 128 | > 128 | > 128 | > 128 | > 128 | > 128 | > 128 | > 128 | > 128 | MIC (Pseudomonas aeruginosa [21]): > 128 µg/mL; MIC (Pseudomonas aeruginosa [22]): > 128 µg/mL; MIC (Pseudomonas aeruginosa [23]): > 128 µg/mL; MIC (Pseudomonas aeruginosa [24]): > 128 µg/mL; MIC (Pseudomonas aeruginosa [25]): > 128 µg/mL
4 | CO/N=C1\CN(c2c(F)cc3c(=O)c(C(=O)O)cn(C4CC4)c3c2OC)CC1/C(N)=N\OC (stereo not given) | 0.125 (≈ 0.271 µM) | 0.25 (≈ 0.542 µM) | 0.125 (≈ 0.271 µM) | 0.25 (≈ 0.542 µM) | 0.25 (≈ 0.542 µM) | 0.25 (≈ 0.542 µM) | 0.125 (≈ 0.271 µM) | 0.25 (≈ 0.542 µM) | 8 (≈ 17.3 µM) | 0.25 (≈ 0.542 µM) | > 128 | > 128 | > 128 | > 128 | 128 (≈ 277 µM) | > 128 | > 128 | > 128 | 2 (≈ 4.33 µM) | > 128 | MIC (Pseudomonas aeruginosa [21]): 64 µg/mL (≈ 139 µM); MIC (Pseudomonas aeruginosa [22]): 128 µg/mL (≈ 277 µM); MIC (Pseudomonas aeruginosa [23]): > 128 µg/mL; MIC (Pseudomonas aeruginosa [24]): > 128 µg/mL; MIC (Pseudomonas aeruginosa [25]): 128 µg/mL (≈ 277 µM)
